Values after ≈ are worked out from the molar mass of the structure shown. Active and inactive are the calls of the source. No cut-off for these calls is given here.
How the values were obtained:
[1] = biological target: T1, 1-deoxy-D-xylulose 5-phosphate reductoisomerase (Mycobacterium smegmatis (strain ATCC 700084 / mc(2)155)) (UniProt A0QVH7); assay: Inhibition of Mycobacterium smegmatis DSM 43756 ATCC 19420 N-terminal his-tagged DXR expressed in XL1-blue Escherichia coli using NADPH and DXP as substrate at 1 uM […]; settings: Mycolicibacterium smegmatis
T1 sequence (whole entry): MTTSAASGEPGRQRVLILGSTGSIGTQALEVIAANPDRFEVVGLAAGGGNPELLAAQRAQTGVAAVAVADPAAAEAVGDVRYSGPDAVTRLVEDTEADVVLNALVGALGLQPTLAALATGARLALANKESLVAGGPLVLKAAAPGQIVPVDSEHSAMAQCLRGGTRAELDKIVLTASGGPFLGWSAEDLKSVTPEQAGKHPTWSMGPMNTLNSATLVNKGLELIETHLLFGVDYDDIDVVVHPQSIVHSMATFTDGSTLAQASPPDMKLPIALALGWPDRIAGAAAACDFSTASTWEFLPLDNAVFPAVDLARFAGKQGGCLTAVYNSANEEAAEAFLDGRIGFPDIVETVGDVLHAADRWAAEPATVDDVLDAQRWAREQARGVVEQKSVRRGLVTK

[2] = test system: Escherichia coli; assay: Inhibition of Escherichia coli DXR at 1 uM
[3] = test system: Mycolicibacterium smegmatis; assay: Antimycobacterial activity against Mycobacterium smegmatis at 400 nmol/disc after 24 hrs by paper disc diffusion method; format: functional
In short: (§1)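 M. smegmatis (grown at 37 °C) was spread from a tenfold-diluted overnight culture on agar plates containing yeast extract, malt extract, CaCO₃ and glucose. Compounds were dissolved at 100 mM in DMSO or water, and 4 µL was put on each 6 mm disc. Isoniazid was dissolved at 7.5 mM, and 2 µL was put on each disc. Inhibition zones were read after 24 h at 37 °C.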

[4] = test system: Escherichia coli; assay: Antimycobacterial activity against Escherichia coli at 400 nmol/disc after 24 hrs by paper disc diffusion method; format: functional, organism-based
[5] = biological target: T2, 1-deoxy-D-xylulose 5-phosphate reductoisomerase (Mycobacterium smegmatis (strain ATCC 700084 / mc(2)155), UniProt A0QVH7); assay: Inhibition of Mycobacterium smegmatis DXR; set-up: species or system Mycolicibacterium smegmatis
T2 sequence (A0QVH7 whole entry): T1 sequence (whole entry)
In short: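 His-tagged M. smegmatis DXR (N-terminal tag, expressed in E. coli, Ni2+ column purified) was pre-incubated with inhibitor and 0.15 mM NADPH for 2 min at 37 °C in 50 mM Tris/HCl pH 7.5, 3 mM MgCl2, 2 mM DTT. Reaction started with 0.5 mM DXP; initial rates from NADPH absorbance decrease at 340 nm. IC50 from residual activity versus log inhibitor concentration; mean of two independent determinations.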

[6] = biological target: T2, 1-deoxy-D-xylulose 5-phosphate reductoisomerase (Mycobacterium smegmatis (strain ATCC 700084 / mc(2)155), UniProt A0QVH7); assay: Inhibition of Mycobacterium smegmatis DSM 43756 ATCC 19420 N-terminal his-tagged DXR expressed in XL1-blue Escherichia coli using NADPH and DXP as substrate preincubated for 2 mins […]; set-up: species or system Mycolicibacterium smegmatis
In short: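 N-terminal His-tagged M. smegmatis DXR, Ni²⁺-purified and kept in glycerol/NaCl buffer. Assay at 37 °C in 50 mM Tris/HCl pH 7.5 with 3 mM MgCl₂, 2 mM DTT, 0.15 mM NADPH and 0.5 mM DXP. Enzyme and inhibitor were preincubated 2 min with NADPH, then DXP started the reaction. Initial rates were read as A340 decrease. Inhibitor range was 0.1–0.6 or 0.2–2 µM. IC50 came from residual activity vs log concentration, mean of two determinations.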

[7] = test system: Mycolicibacterium smegmatis; assay: Antimycobacterial activity against Mycobacterium smegmatis assessed as viability at 250 uM after 15 mins by resazurin test; format: functional, organism-based
In short: (§2)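 A fresh M. smegmatis preculture was adjusted to McFarland 0.5. Then 0.2 mL went into 1.8 mL medium with inhibitor (final isoniazid 10–40 µM; other compound 250–1000 µM), shaken 24 h at 37 °C. Of this, 50 µL was added to 150 µL fresh medium, in duplicate, plus 0.01% resazurin. Plates were kept at 37 °C, and the blue-to-pink change was followed by eye for 12 h, with growth and sterile controls.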

[8] = test system: Mycolicibacterium smegmatis; assay: Antimycobacterial activity against Mycobacterium smegmatis assessed as viability at 500 uM after 5 hrs by resazurin test; format: functional, organism-based; in short: as §2
[9] = test system: Mycolicibacterium smegmatis; assay: Antimycobacterial activity against Mycobacterium smegmatis; format: functional
[10] = test system: Mycolicibacterium smegmatis; assay: Antimycobacterial activity against Mycobacterium smegmatis at 15 nmol/disc after 24 hrs by paper disc diffusion method; format: functional; in short: as §1
[11] = test system: Mycolicibacterium smegmatis; assay: Antimycobacterial activity against Mycobacterium smegmatis assessed as viability at 10 uM after 1 hr by resazurin test; format: functional, organism-based; in short: as §2
[12] = test system: Mycolicibacterium smegmatis; assay: Antimycobacterial activity against Mycobacterium smegmatis assessed as viability at 20 uM after 5 to 12 hrs by resazurin test; format: functional, organism-based; in short: as §2
[13] = test system: Mycobacterium tuberculosis; assay: Antimycobacterial activity against Mycobacterium tuberculosis; format: functional

CCCC(=O)OCOP(=O)(CCCN(O)C(C)=O)OCOC(=O)CCC
inhibition [1]: inactive | inhibition [2]: inactive | growth inhibition (GI) [3]: inactive | growth inhibition (GI) [4]: inactive

CCCC(=O)OCOP(=O)(CCCN(O)C=O)OCOC(=O)CCC
growth inhibition (GI) [3]: inactive | growth inhibition (GI) [4]: inactive

O=CN(O)CCCP(=O)(O)O [FOSMIDOMYCIN]
IC50 [5]: 80 nM | IC50 [6]: 510 nM | growth inhibition (GI) [3]: inactive

CCCC(=O)OCOP(=O)(CCCC(=O)N(C)O)OCOC(=O)CCC
inhibition [1]: inactive | inhibition [2]: inactive | diameter of the inhibition zone (DIZ) [3]: 23 mm | growth inhibition (GI) [7]: inactive | growth inhibition (GI) [8]: Active | MIC [9]: 250 µM (≈ 99.3 µg/mL) | growth inhibition (GI) [4]: inactive

CN(O)C(=O)CCCP(=O)(O)O
IC50 [6]: 410 nM | growth inhibition (GI) [3]: inactive

O=C(CCCP(=O)(OCOC(=O)c1ccccc1)OCOC(=O)c1ccccc1)NO
growth inhibition (GI) [3]: inactive | growth inhibition (GI) [4]: inactive

CC(C)(C)C(=O)OCOP(=O)(CCCC(=O)NO)OCOC(=O)C(C)(C)C
growth inhibition (GI) [3]: inactive | growth inhibition (GI) [4]: inactive

NNC(=O)c1ccncc1 [ISONIAZID]
diameter of the inhibition zone (DIZ) [10]: 29 mm | growth inhibition (GI) [11]: inactive | growth inhibition (GI) [12]: inactive | MIC [9]: 10 µM (≈ 1.37 µg/mL) | MIC [13]: 7 µg/mL (≈ 51 µM)

CN(O)C(=O)CCCP(=O)(OCOC(=O)c1ccccc1)OCOC(=O)c1ccccc1
diameter of the inhibition zone (DIZ) [3]: 11 mm | MIC [13]: 25 µg/mL (≈ 53.7 µM) | growth inhibition (GI) [4]: inactive

CCCC(=O)OCOP(=O)(CCCC(=O)NO)OCOC(=O)CCC
growth inhibition (GI) [3]: inactive | growth inhibition (GI) [4]: inactive

O=C(CCCP(=O)(O)O)NO
IC50 [6]: 1480 nM | growth inhibition (GI) [3]: inactive

CN(O)C(=O)CCCP(=O)(OCOC(=O)C(C)(C)C)OCOC(=O)C(C)(C)C
diameter of the inhibition zone (DIZ) [3]: 15 mm | MIC [13]: 50 µg/mL (≈ 118 µM) | growth inhibition (GI) [4]: inactive

CC(=O)N(O)CCCP(=O)(O)O [FR-900098]
IC50 [6]: 320 nM | growth inhibition (GI) [3]: inactive
